The target in series [1] is G-protein coupled receptor 68 (Mus musculus) (UniProt Q8BFQ3). Kind of series: Positive allosteric modulation of mouse GPR68 expressed in HEK293T cells co-expressing Gs assessed as stimulation of proton-mediated cAMP production by measuring allosteric affinity cooperativity in HBSS buffer containing pH 6.8 to 8.2 HEPES/pH 8.3 to 8.6 TAPS measured after 20 to 30 mins in presence of PDE inhibitor Ro 20-1724 by luciferase-glo reporter gene assay. In kind it is functional, cell-based. A digest of the protocol: (§1)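 α, β and KB obtained by fitting proton responses with and without modulator to the standard allosteric operational model. Overall index is log(αβ/KB). Values are mean ± SEM from ≥3 independent assays, each run in triplicate or quadruplicate.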
Chain of G-protein coupled receptor 68 (Mus musculus) (Q8BFQ3 whole entry): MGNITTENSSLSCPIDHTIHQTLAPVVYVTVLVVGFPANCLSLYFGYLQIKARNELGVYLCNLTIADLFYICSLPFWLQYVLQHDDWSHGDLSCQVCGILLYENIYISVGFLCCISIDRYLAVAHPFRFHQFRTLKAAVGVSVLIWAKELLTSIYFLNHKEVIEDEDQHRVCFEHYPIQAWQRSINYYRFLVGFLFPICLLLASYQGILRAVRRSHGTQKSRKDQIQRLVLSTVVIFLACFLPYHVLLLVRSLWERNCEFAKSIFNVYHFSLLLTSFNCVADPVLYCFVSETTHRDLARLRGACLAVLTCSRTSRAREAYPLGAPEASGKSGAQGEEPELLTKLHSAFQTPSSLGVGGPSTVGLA

The target of series [2] is T1, Melatonin receptor type 1B (Homo sapiens) (UniProt P49286).
T1 sequence (whole entry): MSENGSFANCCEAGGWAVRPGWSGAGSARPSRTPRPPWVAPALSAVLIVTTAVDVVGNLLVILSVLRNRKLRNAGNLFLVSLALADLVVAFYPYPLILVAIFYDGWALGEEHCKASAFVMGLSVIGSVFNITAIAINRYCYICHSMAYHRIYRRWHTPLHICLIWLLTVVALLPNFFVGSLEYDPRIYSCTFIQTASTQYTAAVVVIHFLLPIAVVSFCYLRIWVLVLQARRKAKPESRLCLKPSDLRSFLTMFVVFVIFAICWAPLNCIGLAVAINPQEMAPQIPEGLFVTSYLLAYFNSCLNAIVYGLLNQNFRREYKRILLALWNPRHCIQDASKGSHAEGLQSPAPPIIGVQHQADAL
Kind of series: Agonist activity at human MT2 receptor expressed in HTLA cells assessed as stimulation of beta-arrestin recruitment at 1 uM incubated for 16 to 20 hrs by bright-glo luminescence assay. In kind it is cell-based. For orientation: Recruitment of arrestin is a read-out of receptor activation apart from second messengers.

The target in series [3] is G-protein coupled receptor 68 (Mus musculus) (UniProt Q8BFQ3). Kind of series: Positive allosteric modulation of mouse GPR68 expressed in HEK293T cells co-expressing Gs assessed as stimulation of proton-mediated cAMP production by measuring efficacy cooperativity in HBSS buffer containing pH 6.8 to 8.2 HEPES/pH 8.3 to 8.6 TAPS measured after 20 to 30 mins in presence of PDE inhibitor Ro 20-1724 by luciferase-glo reporter gene assay. In kind it is functional, cell-based. In short, it runs like this: as §1

For series [4], the target named is T2, 5-hydroxytryptamine receptor 2B (Homo sapiens, UniProt P41595). Kind of series: Displacement of [3H]LSD from recombinant human 5HT2B stably expressed in HEK cell membranes incubated for 90 mins under dark condition by microbeta scintillation counting analysis. (Displacement assays read how much labelled ligand stays bound in the presence of the test substance.)
T2 sequence (P41595 whole entry): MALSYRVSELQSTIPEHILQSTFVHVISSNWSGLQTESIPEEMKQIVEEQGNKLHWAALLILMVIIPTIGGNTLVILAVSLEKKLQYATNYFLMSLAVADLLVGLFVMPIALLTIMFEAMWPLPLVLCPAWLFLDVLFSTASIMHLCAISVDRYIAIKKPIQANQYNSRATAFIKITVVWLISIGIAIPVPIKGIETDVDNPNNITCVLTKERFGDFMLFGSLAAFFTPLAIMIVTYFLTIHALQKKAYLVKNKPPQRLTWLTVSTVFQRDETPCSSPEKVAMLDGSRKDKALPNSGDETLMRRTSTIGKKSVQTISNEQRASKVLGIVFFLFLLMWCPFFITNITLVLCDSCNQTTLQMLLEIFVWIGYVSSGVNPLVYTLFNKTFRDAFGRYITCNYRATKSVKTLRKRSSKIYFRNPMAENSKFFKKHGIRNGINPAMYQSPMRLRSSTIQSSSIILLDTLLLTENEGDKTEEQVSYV

Series [5] deals with T3, Melatonin receptor type 1A (Homo sapiens, UniProt P48039). Kind of series: Agonist activity at human MT1 receptor expressed in HTLA cells assessed as stimulation of beta-arrestin recruitment at 1 uM incubated for 16 to 20 hrs by bright-glo luminescence assay. Type of series: cell-based.
T3 sequence (P48039 whole entry): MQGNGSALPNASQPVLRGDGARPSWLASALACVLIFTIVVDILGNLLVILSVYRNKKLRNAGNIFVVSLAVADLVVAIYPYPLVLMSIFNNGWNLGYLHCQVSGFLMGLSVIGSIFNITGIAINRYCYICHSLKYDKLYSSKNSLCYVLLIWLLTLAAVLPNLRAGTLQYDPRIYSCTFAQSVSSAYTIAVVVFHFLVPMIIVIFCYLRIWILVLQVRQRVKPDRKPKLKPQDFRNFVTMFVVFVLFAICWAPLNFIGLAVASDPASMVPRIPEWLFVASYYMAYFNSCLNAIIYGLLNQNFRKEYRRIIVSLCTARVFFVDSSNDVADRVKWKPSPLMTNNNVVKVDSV
The target in series [6] is T2, 5-hydroxytryptamine receptor 2B. Kind of series: Agonist activity at human 5HT2B receptor expressed in Flp-In-HEK cells co-expressing Gq assessed as stimulation of calcium mobilization measured for 2 mins by fluo-4 calcium dye-based FLIPR assay. In kind it is functional, cell-based. A digest of the protocol: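 HEK293 cells stably expressing 5-HT2B, seeded overnight (16–20 h) on poly-L-Lys in DMEM + 1% dFBS. Fluo-4 Direct dye loaded for 1 h at 37 °C in HBSS/20 mM HEPES/2.5 mM probenecid, pH 7.40. Drug diluted in buffer with 1 mg/mL BSA and 0.1 mg/mL ascorbic acid. Fluorescence read for 2 min; peak fold of basal within the first minute.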
In general terms: A change in cytosolic calcium serves as a functional read-out for many receptors and channels.

The nature of series [7]: Drug uptake in Swiss albino mouse plasma at 25 mg/kg, ip administered as single dose measured up to 2 hrs. Type of series: ADME, organism-based. The conditions noted are these: in vivo.
Series [8] in a line: Drug uptake in Swiss albino mouse brain at 25 mg/kg, ip administered as single dose measured up to 2 hrs. Type of series: ADME, organism-based. The conditions noted are these: in vivo.
Series [9] concerns the target T3, Melatonin receptor type 1A. Kind of series: Agonist activity at human MT1 receptor expressed in HTLA cells assessed as stimulation of beta-arrestin recruitment incubated for 16 to 20 hrs by bright-glo luminescence assay. Type of series: cell-based. In short, it runs like this: (§2)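 Tango arrestin assay in HTLA cells transfected with receptor DNA overnight in DMEM + 10% FBS, then replated on poly-L-Lys in DMEM + 1% dFBS. Drugs added 6 h later and incubated overnight (16–20 h). Medium removed, Bright-Glo added, luminescence counted.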

Series [10] addresses T4, Melatonin receptor type 1B (Homo sapiens, UniProt P49286).
T4 sequence (P49286 whole entry): T1 sequence (whole entry)
Kind of series: Agonist activity at human MT2 receptor expressed in HTLA cells assessed as stimulation of beta-arrestin recruitment incubated for 16 to 20 hrs by bright-glo luminescence assay. In kind it is cell-based. A digest of the protocol: as §2

For series [11], the target named is G-protein coupled receptor 68 (Homo sapiens) (UniProt Q15743). Kind of series: Positive allosteric modulation of human GPR68 expressed in HEK293T cells co-expressing Gs assessed as stimulation of proton-mediated cAMP production by measuring allosteric affinity cooperativity in HBSS buffer containing pH 6.8 to 8.2 HEPES/pH 8.3 to 8.6 TAPS measured after 20 to 30 mins in presence of PDE inhibitor Ro 20-1724 by luciferase-glo reporter gene assay. Type of series: functional, cell-based. In short, it runs like this:
(§3)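 Transient co-transfection of HEK293T with receptor and GloSensor plasmids using PEI, overnight, then replated in DMEM + 1% dFBS for 6–24 h. Luciferin 3.5 mM loaded for 1 h at 37 °C in HBSS/20 mM TAPS, pH 8.40. Proton series: Ca/Mg-free HBSS with MES (pH 5.60–6.70), HEPES (6.80–8.20) or TAPS (8.30–8.60), plus 10 μM Ro 20-1724. BSA 1 mg/mL added where solubility required. Luminescence read at 20–30 min. At least six 16-point proton curves across modulator concentrations, quadruplicate, ≥3 independent assays.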

The target of series [12] is G-protein coupled receptor 65 (Homo sapiens) (UniProt Q8IYL9). Kind of series: Positive allosteric modulation of human GPR65 expressed in HEK293T cells co-expressing Gs assessed as stimulation of proton-mediated cAMP production at higher concentration in HBSS buffer containing pH 6.8 to 8.2 HEPES/pH 8.3 to 8.6 TAPS measured after 20 to 30 mins in presence of PDE inhibitor Ro 20-1724 by luciferase-glo reporter gene assay. In kind it is functional, cell-based. A digest of the protocol: as §3
Chain of G-protein coupled receptor 65 (Homo sapiens) (Q8IYL9 whole entry): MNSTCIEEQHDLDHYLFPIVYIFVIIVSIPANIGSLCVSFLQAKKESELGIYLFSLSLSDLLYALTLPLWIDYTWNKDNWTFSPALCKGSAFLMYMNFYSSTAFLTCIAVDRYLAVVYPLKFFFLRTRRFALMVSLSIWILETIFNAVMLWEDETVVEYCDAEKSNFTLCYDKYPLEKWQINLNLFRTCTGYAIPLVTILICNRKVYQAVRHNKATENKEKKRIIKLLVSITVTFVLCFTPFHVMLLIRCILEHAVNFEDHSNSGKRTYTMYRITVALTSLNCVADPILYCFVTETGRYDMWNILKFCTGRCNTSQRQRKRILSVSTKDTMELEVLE

Series [13] addresses G-protein coupled receptor 68 (Homo sapiens) (UniProt Q15743). Kind of series: Positive allosteric modulation of human GPR68 expressed in HEK293T cells co-expressing Gs assessed as stimulation of proton-mediated cAMP production by measuring efficacy cooperativity in HBSS buffer containing pH 6.8 to 8.2 HEPES/pH 8.3 to 8.6 TAPS measured after 20 to 30 mins in presence of PDE inhibitor Ro 20-1724 by luciferase-glo reporter gene assay. Type of series: functional, cell-based. In short, it runs like this: as §3

Series [14] addresses G-protein coupled receptor 68 (Mus musculus) (UniProt Q8BFQ3). Kind of series: Positive allosteric modulation of mouse GPR68 expressed in HEK293T cells co-expressing Gs assessed as stimulation of proton-mediated cAMP production by measuring allosteric index in HBSS buffer containing pH 6.8 to 8.2 HEPES/pH 8.3 to 8.6 TAPS measured after 20 to 30 mins in presence of PDE inhibitor Ro 20-1724 by luciferase-glo reporter gene assay. In kind it is functional, cell-based. In short, it runs like this:
as §1

Series [15] in a line: Drug uptake in Swiss albino mouse brain at 25 mg/kg, ip administered as single dose measured after 0.5 hrs. Type of series: ADME, organism-based. To be noted: read-out: Drug uptake.
Series [16] is described as follows: Drug uptake in Swiss albino mouse plasma at 25 mg/kg, ip administered as single dose measured after 0.5 hrs. Type of series: ADME, organism-based.

The text below walks through data of ChEMBL document CHEMBL4406806, “Design, Synthesis, and Characterization of Ogerin-Based Positive Allosteric Modulators for G Protein-Coupled Receptor 68 (GPR68)” (J Med Chem, 2019).

Activity calls are given as the source filed them. The calls are words filed in the database; no cut-off is given here. Some results are limits rather than exact numbers.

For orientation: EC50 means the concentration that produces a half-maximal response. The Kd is the free concentration of one partner at which half of the binding sites on the other are occupied at equilibrium, for simple one-to-one binding.

Chain of G-protein coupled receptor 68 (Homo sapiens) (Q15743 whole entry): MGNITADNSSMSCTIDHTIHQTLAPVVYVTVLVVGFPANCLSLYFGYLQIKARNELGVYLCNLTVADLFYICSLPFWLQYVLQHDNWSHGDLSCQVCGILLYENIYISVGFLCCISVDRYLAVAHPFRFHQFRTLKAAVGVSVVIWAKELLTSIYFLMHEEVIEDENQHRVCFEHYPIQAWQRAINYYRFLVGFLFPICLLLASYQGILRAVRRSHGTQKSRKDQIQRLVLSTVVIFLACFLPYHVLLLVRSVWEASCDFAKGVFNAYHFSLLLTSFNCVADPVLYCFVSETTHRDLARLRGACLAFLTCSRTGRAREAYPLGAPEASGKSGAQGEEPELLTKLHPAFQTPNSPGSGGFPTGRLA

`Nc1nc(NCc2ccc(Oc3ccccc3)cc2)nc(-c2c(F)cccc2CO)n1`: the log(activity) in series [1] was determined as 1.26; in [3] it was 0.09; in [11], 0.9; in [13], 0.06. For the same molecule, the result in series [2] and in series [5] was Active. Moreover, the Ki is 219 nM in series [4] (read-out: Ki) and 100 to 316 nM in series [4] (read-out: pKi (converted)). The outcome in [6] and in [12] was inactive. Also, the Drug uptake result in series [7] and in series [8] was “Active” throughout. Moreover, the EC50 in [9] stood at 320 nM; in [10], 540 nM. Also, the Kd in series [9] came to 5.9 µM; in [10] it was 1100 nM. Further, in series [14], the Activity index was determined as 6.46. Also, the concentration at 0.5 h in series [15] and in [16] was over 10 µM throughout.
